Measurements taken from ChEMBL document CHEMBL3085664, “Structure-activity relationship of imidazopyridinium analogues as antagonists of neuropeptide s receptor” (J Med Chem, 2013).
Calls of active or inactive are those of the source. The calls are words filed in the database; no cut-off is given here.

How the values were obtained:
[1] = Metabolic stability in mouse liver microsomes assessed as compound remaining after 60 mins in presence NADPH; assay type: ADME, Microsome; settings: read-out: Stability
Outline: (§1)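 Compound was incubated with mouse liver microsomes, and percent parent remaining was determined at 15, 30 and 60 min. Values are means from a single experiment run in duplicate.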

[2] = Plasma concentration in mouse at 10 mg/kg, ip after 0.083 hrs; assay type: ADME, organism-based; set-up: dose 10 mg/kg, route intraperitoneal
Outline: (§2)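 Mouse pharmacokinetics after a single 10 mpk intraperitoneal dose. Plasma and brain were sampled at 0, 0.083, 0.25, 0.5, 1, 2, 4, 8, 12 and 24 h. Concentrations are reported as the mean of N=3 at each time point, in ng/mL or nM for plasma and ng/g or nmol/g for brain.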

[3] = molecular target: T1, Neuropeptide S receptor (Homo sapiens, UniProt Q6W5P4); assay: Displacement of [125I]Tyr10-NPS from human neuropeptide S receptor expressed in CHO cells after 1.5 hrs by liquid scintillation counting; assay type: cell-based
T1 sequence (Q6W5P4 whole entry): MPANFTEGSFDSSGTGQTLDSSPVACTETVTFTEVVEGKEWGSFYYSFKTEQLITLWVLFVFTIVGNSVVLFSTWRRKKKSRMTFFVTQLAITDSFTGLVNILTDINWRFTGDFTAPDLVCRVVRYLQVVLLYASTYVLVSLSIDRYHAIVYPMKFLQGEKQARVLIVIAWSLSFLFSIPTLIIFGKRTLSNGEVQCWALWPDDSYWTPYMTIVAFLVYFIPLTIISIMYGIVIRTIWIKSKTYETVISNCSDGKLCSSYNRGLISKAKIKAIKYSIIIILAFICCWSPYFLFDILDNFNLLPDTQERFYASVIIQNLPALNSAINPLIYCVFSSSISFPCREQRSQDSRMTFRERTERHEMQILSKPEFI
Outline: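 Whole CHO cells stably expressing human NPSR at 90–95% confluency in 24-well plates. Cells were incubated with 0.15 nM [125I]Y10-NPS plus increasing compound or unlabeled NPS in DMEM/0.1% BSA, 20°C, 1.5 hr. Nonspecific binding was defined with 1 µM unlabeled human NPS. Cells were washed, lysed in 1 N NaOH and counted by liquid scintillation. IC50 from one experiment in duplicate.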

[4] = Metabolic stability in mouse liver microsomes assessed as compound remaining after 15 mins in presence NADPH; assay type: ADME, Microsome; settings: read-out: Stability; outline: as §1
[5] = test system: Brain; assay: Tmax in mouse brain at 10 mg/kg, ip; assay type: ADME, organism-based; set-up: dose 10 mg/kg, route intraperitoneal; settings: in vivo; outline: as §2
[6] = test system: Brain; assay: Drug level in mouse brain at 10 mg/kg, ip after 2 hrs; assay type: ADME, organism-based; set-up: dose 10 mg/kg, route intraperitoneal; settings: in vivo; outline: as §2
[7] = molecular target: T2, Mu-type opioid receptor (Homo sapiens, UniProt P35372); assay: Displacement of radiolabeled DAMGO from human recombinant mu opioid receptor expressed in […] at 10 uM; assay type: cell-based
T2 sequence (P35372 whole entry): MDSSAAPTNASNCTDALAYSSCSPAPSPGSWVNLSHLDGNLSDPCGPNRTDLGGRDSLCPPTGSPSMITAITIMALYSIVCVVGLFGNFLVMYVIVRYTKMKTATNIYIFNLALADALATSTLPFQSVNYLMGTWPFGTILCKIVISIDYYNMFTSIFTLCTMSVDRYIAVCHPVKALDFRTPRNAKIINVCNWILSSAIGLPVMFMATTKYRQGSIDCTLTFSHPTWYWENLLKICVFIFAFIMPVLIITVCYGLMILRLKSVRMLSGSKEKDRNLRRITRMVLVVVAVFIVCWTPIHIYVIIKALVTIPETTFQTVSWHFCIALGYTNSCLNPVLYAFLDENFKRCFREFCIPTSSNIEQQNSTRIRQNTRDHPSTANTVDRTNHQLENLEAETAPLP

[8] = Cmax in mouse brain at 10 mg/kg, ip; assay type: ADME, organism-based; set-up: dose 10 mg/kg, route intraperitoneal; outline: as §2
[9] = molecular target: T2, Mu-type opioid receptor; assay: Displacement of radiolabeled DAMGO from human recombinant mu opioid receptor expressed in OPRM1 cells; assay type: cell-based
[10] = Plasma concentration in mouse at 10 mg/kg, ip after 24 hrs; assay type: ADME, organism-based; set-up: dose 10 mg/kg, route intraperitoneal; outline: as §2
[11] = test system: Brain; assay: Drug level in mouse brain at 10 mg/kg, ip after 12 hrs; assay type: ADME, organism-based; set-up: dose 10 mg/kg, route intraperitoneal; settings: in vivo; outline: as §2
[12] = Ratio of AUC in brain to AUC in plasma in mouse at 10 mg/kg, ip; assay type: ADME, organism-based; set-up: dose 10 mg/kg, route intraperitoneal; settings: brain and plasma, read-out: Ratio AUC; outline: as §2
[13] = test system: Brain; assay: Drug level in mouse brain at 10 mg/kg, ip after 1 hrs; assay type: ADME, organism-based; set-up: dose 10 mg/kg, route intraperitoneal; settings: in vivo; outline: as §2
[14] = Plasma concentration in mouse at 10 mg/kg, ip after 12 hrs; assay type: ADME, organism-based; set-up: dose 10 mg/kg, route intraperitoneal; outline: as §2
[15] = test system: Brain; assay: Drug level in mouse brain at 10 mg/kg, ip after 0.25 hrs; assay type: ADME, organism-based; set-up: dose 10 mg/kg, route intraperitoneal; settings: in vivo; outline: as §2
[16] = molecular target: T1, Neuropeptide S receptor; assay: Antagonist activity at neuropeptide S receptor (unknown origin) expressed in CHO cells assessed as inhibition of NPS-induced calcium mobilization after 10 mins by fluorescence assay; assay type: functional, cell-based; settings: read-out: IC50
Outline: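 CHO-NPSR cells, 2000/well in 1536-well plates, incubated overnight, then loaded with no-wash calcium dye for 1 h at 37°C. Compound in DMSO was added for 10 min. Baseline fluorescence was recorded 6 s at 1 Hz, then EC80 NPS in stimulation buffer was added and recording continued 4 min at 1 Hz on a kinetic reader. IC50 is the mean with SD of two independent experiments in duplicate.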

[17] = Plasma concentration in mouse at 10 mg/kg, ip after 1 hrs; assay type: ADME, organism-based; set-up: dose 10 mg/kg, route intraperitoneal; outline: as §2
[18] = test system: Plasma; assay: Half life in mouse plasma at 10 mg/kg, ip; assay type: ADME, organism-based; set-up: dose 10 mg/kg, route intraperitoneal; settings: in vivo; outline: as §2
[19] = Metabolic stability in mouse liver microsomes assessed as compound remaining after 60 mins in absence NADPH; assay type: ADME, Microsome; settings: read-out: Stability; outline: as §1
[20] = Metabolic stability in mouse liver microsomes assessed as compound remaining after 15 mins in absence NADPH; assay type: ADME, Microsome; settings: read-out: Stability; outline: as §1
[21] = test system: Plasma; assay: Tmax in mouse plasma at 10 mg/kg, ip; assay type: ADME, organism-based; set-up: dose 10 mg/kg, route intraperitoneal; settings: in vivo; outline: as §2
[22] = test system: Plasma; assay: Cmax in mouse plasma at 10 mg/kg, ip; assay type: ADME, organism-based; set-up: dose 10 mg/kg, route intraperitoneal; settings: in vivo; outline: as §2
[23] = test system: Brain; assay: Drug level in mouse brain at 10 mg/kg, ip after 4 hrs; assay type: ADME, organism-based; set-up: dose 10 mg/kg, route intraperitoneal; settings: in vivo; outline: as §2
[24] = molecular target: T1, Neuropeptide S receptor; assay: Antagonist activity at neuropeptide S receptor (unknown origin) expressed in CHO cells assessed as inhibition of NPS-induced ERK activation after 20 mins by HTRF assay; assay type: cell-based
[25] = test system: Brain; assay: AUClast in mouse brain at 10 mg/kg, ip; assay type: ADME, organism-based; set-up: time 0 - last, dose 10 mg/kg, route intraperitoneal; settings: in vivo; outline: as §2
[26] = Plasma concentration in mouse at 10 mg/kg, ip after 0.5 hrs; assay type: ADME, organism-based; set-up: dose 10 mg/kg, route intraperitoneal; outline: as §2
[27] = test system: Brain; assay: Drug level in mouse brain at 10 mg/kg, ip after 8 hrs; assay type: ADME, organism-based; set-up: dose 10 mg/kg, route intraperitoneal; settings: in vivo; outline: as §2
[28] = test system: Rattus norvegicus; assay: Toxicity in Wistar rat administered daily; assay type: organism-based; settings: in vivo
[29] = test system: Brain; assay: Drug level in mouse brain at 10 mg/kg, ip after 0.5 hrs; assay type: ADME, organism-based; set-up: dose 10 mg/kg, route intraperitoneal; settings: in vivo; outline: as §2
[30] = Plasma concentration in mouse at 10 mg/kg, ip after 2 hrs; assay type: ADME, organism-based; set-up: dose 10 mg/kg, route intraperitoneal; outline: as §2
[31] = Metabolic stability in mouse liver microsomes assessed as compound remaining after 30 mins in presence NADPH; assay type: ADME, Microsome; settings: read-out: Stability; outline: as §1
[32] = Metabolic stability in mouse liver microsomes assessed as compound remaining after 30 mins in absence NADPH; assay type: ADME, Microsome; settings: read-out: Stability; outline: as §1
[33] = molecular target: T1, Neuropeptide S receptor; assay: Antagonist activity at neuropeptide S receptor (unknown origin) expressed in CHO cells assessed as cAMP level after 30 mins by […] assay; assay type: functional, cell-based; settings: read-out: IC50
Outline: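 CHO cells stably expressing NPSR, 1800 cells/well in 1536-well format, seeded overnight at 37°C in medium without Geneticin. Stimulation buffer (PBS, 0.1% BSA, 0.05% Tween-20, 500µM Ro 20-1724, EC80 NPS) was added for 30 min at 37°C. cAMP was read by HTRF (d2-cAMP/cryptate anti-cAMP in lysis buffer, 30 min). IC50 is the mean with SD of two independent experiments, each run in duplicate.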

[34] = test system: Brain; assay: Drug level in mouse brain at 10 mg/kg, ip after 0.083 hrs; assay type: ADME, organism-based; set-up: dose 10 mg/kg, route intraperitoneal; settings: in vivo; outline: as §2
[35] = test system: Plasma; assay: AUClast in mouse plasma at 10 mg/kg, ip; assay type: ADME, organism-based; set-up: dose 10 mg/kg, route intraperitoneal, time 0 - last; settings: in vivo; outline: as §2
[36] = test system: Rattus norvegicus; assay: Anorectic activity in Wistar rat assessed as […] of NPS-induced reduction of food intake at 20 ug, icv after 15 to 60 mins; assay type: functional, organism-based
[37] = Plasma concentration in mouse at 10 mg/kg, ip after 0.25 hrs; assay type: ADME, organism-based; set-up: dose 10 mg/kg, route intraperitoneal; outline: as §2
[38] = test system: Rattus norvegicus; assay: Inhibition of alcohol-induced ERK-phosphorylation in rat in central amygdala at 1 mg/kg, ip; assay type: functional, organism-based; set-up: dose 1 mg/kg
[39] = test system: Brain; assay: Drug level in mouse brain at 10 mg/kg, ip after 24 hrs; assay type: ADME, organism-based; set-up: dose 10 mg/kg, route intraperitoneal; settings: in vivo; outline: as §2
[40] = Plasma concentration in mouse at 10 mg/kg, ip after 8 hrs; assay type: ADME, organism-based; set-up: dose 10 mg/kg, route intraperitoneal; outline: as §2
[41] = Plasma concentration in mouse at 10 mg/kg, ip after 4 hrs; assay type: ADME, organism-based; set-up: dose 10 mg/kg, route intraperitoneal; outline: as §2
[42] = test system: Plasma; assay: AUC (infinity) in mouse plasma at 10 mg/kg, ip; assay type: ADME, organism-based; set-up: time infinity, dose 10 mg/kg, route intraperitoneal; settings: in vivo; outline: as §2

Cc1c(P(=S)(c2ccccc2)c2ccccc2)n2ccccc2[n+]1C/C=C/c1ccccc1.[Br-]
remaining at 1 h [1]: 26%
concentration at 0.083 h [2]: 1500 nM
IC50 [3]: 3.5 nM
remaining at 0.25 h [4]: 72%
Tmax [5]: 12 h
Drug uptake [6]: 57 nmol/g
inhibition [7]: > 90%
Cmax [8]: 43 ng/mL
IC50 [9]: 580 nM
concentration at 24 h [10]: 54 nM
Drug uptake [11]: 93 nmol/g
Kp [12]: 33
Drug uptake [13]: 44 nmol/g
concentration at 12 h [14]: 126 nM
Drug uptake [15]: 52 nmol/g
IC50 [16]: 0.96 nM
concentration at 1 h [17]: 556 nM
t1/2 [18]: 8.8 h
remaining at 1 h [19]: 102%
remaining at 0.25 h [20]: 102%
Tmax [21]: 4.98 min
Cmax [22]: 700 ng/mL
Drug uptake [23]: 53 nmol/g
IC50 [24]: 1.3 nM
AUClast [25]: 746 ng·h/mL
concentration at 0.5 h [26]: 1150 nM
Drug uptake [27]: 60 nmol/g
Activity [28]: Non-toxic
Drug uptake [29]: 53 nmol/g
concentration at 2 h [30]: 386 nM
remaining at 0.5 h [31]: 46%
remaining at 0.5 h [32]: 102%
IC50 [33]: 45 nM
Drug uptake [34]: 30 nmol/g
AUClast [35]: 2240 ng·h/mL
Activity [36]: Active
concentration at 0.25 h [37]: 1320 nM
inhibition [38]: Active
Drug uptake [39]: 52 nmol/g
concentration at 8 h [40]: 214 nM
concentration at 4 h [41]: 245 nM
AUC [42]: 2560 ng·h/mL
